{"source": "ChEMBL document CHEMBL4689842", "about": "“EUbOPEN Chemogenomics Library wave 1” (2021)", "test_system": "U2OS", "experiment": "Multiplex assay against U2OS", "type": "toxicity, cell-based", "conditions": "human, 10 µM, compound concentration 10 uM", "procedure,_shortened": "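On a CQ1 microscope at 37°C and 5% CO2, live cells were imaged after compound addition. They had been stained at seeding with Hoechst33342, BioTracker Green Microtubule Cytoskeleton Dye, MitoTracker Red and Annexin V Alexa Fluor 680. CellPathfinder machine-learning gating assigned cells to Hoechst high-intensity objects or normal cells, normal cells to healthy, pyknosed or fragmented nuclei, and pyknosed cells to mitotic or apoptotic. Tubulin, mitochondrial-mass and membrane-permeability phenotypes are per cents of healthy-nucleus cells.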", "note": "Several values for one entry are separate records, joined by “and”; a condition that tells them apart may be missing. Equal entries are not always repeated.", "data": [{"smiles": "Cc1cc(NC(=O)c2cccc(S(F)(F)(F)(F)F)c2)cc(-n2ccn3nc(-c4cccnc4)cc23)c1", "note": "[BAY-309]", "values": [{"measurement": "Population Apoptotic (%)", "setting": "12 h, replicate 1", "result": "25% and 23%"}, {"measurement": "Population Fragmented Nuclei (%)", "setting": "12 h, replicate 1", "result": 4, "unit": "%"}, {"measurement": "Population Healthy Nuclei (%)", "setting": "12 h, replicate 1", "result": "87% and 78%"}, {"measurement": "Population Hoechst High Intensity Objects (%)", "setting": "12 h, replicate 1", "result": "0% and 3%"}, {"measurement": "Population Membrane Permeable-Phenotype (%)", "setting": "12 h, replicate 1", "result": "46% and 55%"}, {"measurement": "Population Mitochondria Different-Phenotype (%)", "setting": "12 h, replicate 1", "result": "30% and 60%"}, {"measurement": "Population Mitotic Cells (%)", "setting": "12 h, replicate 1", "result": "75% and 76%"}, {"measurement": "Population Normal (%)", "setting": "12 h, replicate 1", "result": "99% and 96%"}, {"measurement": "Population Pyknosed Nuclei (%)", "setting": "12 h, replicate 1", "result": "7% and 16%"}, {"measurement": "Population Tubulin-Different-Phenotype (%)", "setting": "12 h, replicate 1", "result": 67, "unit": "%"}, {"measurement": "Total Cell Count", "setting": "12 h, replicate 1", "result": "108 and 233"}, {"measurement": "Population Apoptotic (%)", "setting": "12 h, replicate 2", "result": "37% and 56%"}, {"measurement": "Population Fragmented Nuclei (%)", "setting": "12 h, replicate 2", "result": "8% and 9%"}, {"measurement": "Population Healthy Nuclei (%)", "setting": "12 h, replicate 2", "result": "82% and 67%"}, {"measurement": "Population Hoechst High Intensity Objects (%)", "setting": "12 h, replicate 2", "result": "9% and 5%"}, {"measurement": "Population Membrane Permeable-Phenotype (%)", "setting": "12 h, replicate 2", "result": "53% and 49%"}, {"measurement": "Population Mitotic Cells (%)", "setting": "12 h, replicate 2", "result": "62% and 43%"}, {"measurement": "Population Normal (%)", "setting": "12 h, replicate 2", "result": "90% and 94%"}, {"measurement": "Population Pyknosed Nuclei (%)", "setting": "12 h, replicate 2", "result": "9% and 22%"}, {"measurement": "Population Tubulin-Different-Phenotype (%)", "setting": "12 h, replicate 2", "result": "61% and 100%"}, {"measurement": "Total Cell Count", "setting": "12 h, replicate 2", "result": 185}, {"measurement": "Population Apoptotic (%)", "setting": "24 h, replicate 1", "result": "50% and 61%"}, {"measurement": "Population Fragmented Nuclei (%)", "setting": "24 h, replicate 1", "result": "8% and 6%"}, {"measurement": "Population Healthy Nuclei (%)", "setting": "24 h, replicate 1", "result": "85% and 70%"}, {"measurement": "Population Hoechst High Intensity Objects (%)", "setting": "24 h, replicate 1", "result": "5% and 3%"}, {"measurement": "Population Membrane Permeable-Phenotype (%)", "setting": "24 h, replicate 1", "result": "42% and 56%"}, {"measurement": "Population Mitotic Cells (%)", "setting": "24 h, replicate 1", "result": "50% and 38%"}, {"measurement": "Population Normal (%)", "setting": "24 h, replicate 1", "result": "95% and 96%"}, {"measurement": "Population Tubulin-Different-Phenotype (%)", "setting": "24 h, replicate 1", "result": 53, "unit": "%"}, {"measurement": "Total Cell Count", "setting": "24 h, replicate 1", "result": "140 and 230"}, {"measurement": "Population Apoptotic (%)", "setting": "24 h, replicate 2", "result": "95% and 37%"}, {"measurement": "Population Fragmented Nuclei (%)", "setting": "24 h, replicate 2", "result": "15% and 7%"}, {"measurement": "Population Healthy Nuclei (%)", "setting": "24 h, replicate 2", "result": "60% and 84%"}, {"measurement": "Population Hoechst High Intensity Objects (%)", "setting": "24 h, replicate 2", "result": "9% and 6%"}, {"measurement": "Population Membrane Permeable-Phenotype (%)", "setting": "24 h, replicate 2", "result": "74% and 40%"}, {"measurement": "Population Mitochondria Different-Phenotype (%)", "setting": "24 h, replicate 2", "result": "83% and 30%"}, {"measurement": "Population Normal (%)", "setting": "24 h, replicate 2", "result": "90% and 93%"}, {"measurement": "Population Tubulin-Different-Phenotype (%)", "setting": "24 h, replicate 2", "result": "100% and 40%"}, {"measurement": "Total Cell Count", "setting": "24 h, replicate 2", "result": "108 and 215"}]}]}
